The list is not random: actives were taken first. Their share in the collection is about 1.5%.
Rpn11 inh – blocks the human proteasome subunit Rpn11; O00487; inhibition, % at 20 µM; AID 588493; 360,000 tested, 0.59% active; human 26S proteasome, Ub4-pepOG fluorescence polarization; 20S core pre-blocked with epoxomicin;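 active = inhibition at 20 µM, scaled to each plate's controls, above about 33%, limit read from the data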
HNF4A DNA FP – change in binding of human HNF4 alpha to DNA; P41235; HNF4a-FITC DNA binding, fluorescence polarization, 1 h; activity change, % at 10 µM; 360,000 tested, 0.3% active; AID 1224865; in the data active = activity change above about 30%, passing the limit was not always enough
Target sequence (P41235 whole entry, looked up): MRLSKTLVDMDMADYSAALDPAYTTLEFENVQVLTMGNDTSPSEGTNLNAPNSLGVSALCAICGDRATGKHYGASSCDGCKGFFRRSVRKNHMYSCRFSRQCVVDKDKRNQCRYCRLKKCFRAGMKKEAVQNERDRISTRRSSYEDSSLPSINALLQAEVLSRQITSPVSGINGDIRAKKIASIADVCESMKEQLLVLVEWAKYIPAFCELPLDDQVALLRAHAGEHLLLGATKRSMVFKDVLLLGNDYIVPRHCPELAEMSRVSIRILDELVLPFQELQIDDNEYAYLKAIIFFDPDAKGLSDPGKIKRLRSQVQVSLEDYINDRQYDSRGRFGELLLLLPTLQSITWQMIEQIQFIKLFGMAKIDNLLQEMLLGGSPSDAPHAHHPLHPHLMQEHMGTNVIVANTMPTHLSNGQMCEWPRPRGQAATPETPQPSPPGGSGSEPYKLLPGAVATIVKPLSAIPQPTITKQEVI
TPT1 inh – C. albicans TPT1 enzyme inhibition; recombinant caTPT1, FP RNA substrate dephosphorylation; inhibition, % at 5 µM; 300,000 tested, 0.81% active; AID 1962;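 active = inhibition above the mean of all tested compounds plus 3 SD, set per screening campaign, cut at about 24% in these data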;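 note: plate controls were DMSO alone for no effect and ferristatin control at 100 nM for full effect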
CSN inh – CSN deneddylation inhibition. AID 651999. Q92905. 360,000 tested, 0.38% active. Purified CSN, SCF-Nedd8-OG deneddylation, fluorescence polarization. inhibition, % at 12.5 µM;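 active = pattern-corrected inhibition above about 35%, with an unprinted fluorescence ratio check between 0.5 and 1.5, limit read from the data, passing the limit was not always enough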;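 note: 0% = enzyme with substrate and 100% = substrate without enzyme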
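Assay system: HEK293T-derived human Csn5 enzyme; quantity: 0.24 nM enzyme; medium: Tris/NaCl/DTT buffer, pH 7.5; also added: substrate SCFSkp2-Nedd8OG, 10 nM; doses: 12.5 µM compound; schedule: 90 min reaction at room temperature; signal: FP; read-out: % inhibition of substrate cleavage by Csn5; benchmarks: substrate-only high control, full reaction low control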
* hit, by the source's call; . = no result given; + = active, no number.

SMILES	Rpn11 inh	HNF4A DNA FP	TPT1 inh	CSN inh
CC(=O)Oc1cc(C(=O)OCC(=O)NC23CC4CC(CC(C4)C2)C3)cc(OC(C)=O)c1OC(C)=O	7.6	-16.4	.	41.2*
N=c1n(CC(=O)c2ccc([N+](=O)[O-])cc2)c2ccccc2n1Cc1ccccc1Cl	25.1	5.9	-0.3	-4.8
Oc1oc(-c2ccccc2)nc1C=Nc1ccccc1	4.4	2.0	2.7	1.5
CN(C)C(CNC(=O)c1cc(S(=O)(=O)N(C)c2ccc(F)cc2)ccc1Cl)c1cccs1 (centres undefined)	-2.2	-2.7	.	3.2
CCS(=O)(=O)Nc1ccc(-c2nnc(SCC(=O)c3ccc(NC(C)=O)c(OC)c3)o2)cc1	37.1	1.6	-5.0	45.8*
CC(=O)Nc1cccc(OCC(O)Cn2cnc3ccccc32)c1 (centres undefined)	5.9	-2.9	1.5	58.4*
CCCN1CCc2c(sc(NC(=O)c3ccc(S(=O)(=O)N4CCN(C(=O)OCC)CC4)cc3)c2C(N)=O)C1	.	91.5*	156.5*	52.5*
O=c1cc(-c2ccco2)oc2c1ccc1ccccc12	14.5	2.7	1.1	39.4*
O=C(Nc1ccccn1)c1ccc([N+](=O)[O-])o1	-3.9	-1.5	-0.5	-4.7
CN1CCN(c2nc(C(N)=O)cc(-c3ccccc3)n2)CC1	39.4*	1.3	-1.3	0.4
CCN(CC)C(=O)C1=C(C)N(Cc2ccc(OC)cc2)C(=O)C(CC(=O)NC2CCCCC2)C1 (centres undefined)	-5.8	0.0	.	-2.9
C=CCCC(=O)N1C[C@@H](CO)[C@@H](NC)C[C@H]1c1ccccc1Br	2.1	0.1	.	106.5*
COc1ccc(S(=O)(=O)NNC(=O)c2sccc2-n2cccc2)cc1	-1.9	30.5*	-6.5	-1.5
O=C(O)CSc1nc2ccc(Br)cc2[nH]1	1.8	4.0	.	69.6*
Nc1cc(-c2ccccc2)nn1S(=O)(=O)c1ccc(Br)cc1	-2.7	2.1	1.1	+
COc1ccc(NC(=O)CN(C)S(=O)(=O)c2ccccc2)c([N+](=O)[O-])c1	15.5	39.4*	3.4	4.5
S=C1Cc2ccccc2N1	20.6	1.4	.	38.8*
O=C(N/N=C/c1ccc(F)cc1)c1cc(-c2ccco2)nc2ccccc12	27.1	-44.0	1.8	55.3
CN(Cc1ccccc1)C1=CC(=[N+]2CCCCC2)CC(C)(C)C1	-11.2	0.5	-0.9	-2.2
O=C(Cn1c(=O)n(Cc2ccco2)c(=O)c2c3c(sc21)CCCCC3)Nc1ccccc1	-7.1	-22.5	5.0	48.0
CNc1ccc(Br)cc(C(=O)/C=C/c2cccc(Cl)c2Cl)c1=O	35.9	20.3	.	27.0
CCC(C)n1c(SCC(=O)NC2CCS(=O)(=O)C2)nc2ccccc2c1=O (centres undefined)	0.0	-2.0	2.8	-6.8
Cc1ccc(C)n1-c1sc2c(c1C(=O)O)CCCC2	21.5	-42.2	6.4	38.7*
Cc1ccc(S(=O)(=O)NNC(=O)C(O)(c2ccccc2C)c2ccccc2C)cc1	-22.7	0.6	1.6	7.1
C=CCNc1nc(NCCOC)c2sc(-c3ccccc3)cc2n1	-7.8	0.7	.	1.9
SMILES	Rpn11 inh	HNF4A DNA FP	TPT1 inh	CSN inh
COc1cccc(CN2CC(C(=O)N(C)Cc3ccnc4ccccc34)CCC2=O)c1 (centres undefined)	-5.3	0.5	-0.4	1.3
CCc1ccc(/C(C)=N/NC(=O)CNC(=O)/C=C/c2ccco2)cc1	.	-59.7	0.9	37.6*
Fc1ccc2c(c1)C(c1ccc(N3CCOCC3)cc1)=NNC(c1cccs1)=N2	81.5*	14.6	-3.1	8.7
O=C1CCC2(CCCC2)c2ccccc21	-10.1	-3.9	.	-1.1
CC(C)CN(CC(C)C)C1=N/C(=C\c2ccco2)C(=O)N1c1ccccc1	21.4	1.1	10.2	38.5*
O=C(Nc1ccncc1NC(=O)c1cccc([N+](=O)[O-])c1)c1cccc([N+](=O)[O-])c1	4.8	-5.3	-0.1	41.3*
CC(C)(C)OC(=O)NCc1ccc(NC(=O)c2nc[nH]c2C(=O)NCCCCCCNC(=O)c2[nH]cnc2C(=O)Nc2ccc(CNC(=O)OC(C)(C)C)cc2)cc1	6.6	45.7*	.	16.8
COc1nc(N)c(S(=O)(=O)c2ccccc2C)cc1C#N	19.5	5.0	10.7	1.4
COc1cc(-c2cc(N)n(S(=O)(=O)c3ccccc3)n2)cc(OC)c1OC	-10.3	3.1	-1.1	5.4
Cc1ccc(C(=O)NC(=S)NNC(=O)COc2ccccc2C)cc1	7.9	26.7*	-1.9	-8.4
Cc1c(N=C2N=C(NC(=O)c3ccc(F)cc3)c3ccccc32)c(=O)n(-c2ccccc2)n1C	.	74.7*	15.4	-102.8
COc1ccc(Oc2c(OC)cc(NCc3ccc(CN)cc3)c3ncccc23)cc1	20.3	-40.2	.	41.6*
CCNC(=O)C1CCCN(C(=O)c2ccc(C#N)cc2)CC1 (centres undefined)	-3.2	1.4	.	0.3
Cc1ccc(/C=N/NC(=O)c2nnn(-c3nonc3N)c2-c2ccc3c(c2)OCO3)s1	5.6	0.1	4.5	8.0
c1ccc(CC2CCN(C3=Nc4cccc5cccc3c45)CC2)cc1	38.7*	10.4	19.7	4.9
CC(C)C[C@H]1CNC(=S)N1C[C@H]1CCCN1C[C@H](CC(C)C)N1C[C@H](Cc2ccccc2)N(CCc2ccccc2)C1=S	9.9	-0.8	.	110.1*
O=C(O)c1ccc(C=C(c2nc3ccccc3s2)c2nc3ccccc3s2)cc1	13.3	3.1	4.9	27.5
O=S(=O)(c1ccc(F)cc1)N1CCc2ccccc21	21.0	76.2*	-0.6	48.4*
CCCOC(=O)c1cc(-c2ccc(/C=C3/C(=O)N(C)C(=O)C(C#N)=C3C)o2)ccc1Cl	7.0	3.2	24.3*	8.5
Cc1noc(C)c1NC(=O)Nc1cccc2c1O[C@H](CN(C)C(=O)NC(C)C)[C@@H](C)CN([C@H](C)CO)C2=O	0.4	5.1	.	-1.8
Cn1cccc1C(C#N)(CC#N)c1cccc(F)c1C#N (centres undefined)	7.8	1.9	-1.2	101.1*
O=C(Nc1ccc(S(=O)(=O)Nc2ncccn2)cc1)c1cnc(Cl)c(Cl)c1	1.4	0.6	4.7	6.1
C/C(=N\Nc1nc(-c2ccccc2O)nc2ccccc12)c1ccccc1	-0.7	5.7	0.3	0.8
C=C[C@@H]1c2cc(C)ccc2N(S(=O)(=O)c2ccc(C)cc2)[C@H](c2ccccc2C(F)(F)F)C1(C#N)C#N	-0.3	2.3	.	1.9
Brc1ccc2c(c1)C(c1ccc(N3CCOCC3)cc1)=NNC(c1cccs1)=N2	.	37.3*	1.2	13.8
O=C(Cn1c(=O)n(Cc2ccco2)c(=O)c2c3c(sc21)CCCCC3)c1ccccc1	-6.3	-13.2	6.8	37.8*

Compound activity: PubChem, several laboratories
